ChEMBL document CHEMBL4689842, “EUbOPEN Chemogenomics Library wave 1” (2021)
Values joined by “and” are separate entries in the source; they are usually repeats but may differ in a detail not shown here. Equal values may be shown once.

Test system: Fibroblast
Test: Multiplex assay against human fibroblast
Format: toxicity, cell-based
Procedure, shortened: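 Compound was added to live cells that had been stained at seeding with Hoechst33342, BioTracker Green Microtubule Cytoskeleton Dye, MitoTracker Red and Annexin V Alexa Fluor 680, and imaging followed on a CQ1 microscope at 37°C and 5% CO2. CellPathfinder machine-learning gating divided cells into Hoechst high-intensity objects or normal cells, normal cells into healthy, pyknosed or fragmented nuclei, and pyknosed cells into mitotic or apoptotic. Tubulin, mitochondrial-mass and membrane-permeability phenotypes are per cents of healthy-nucleus cells.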

[1] = 12 h, 1 µM, compound concentration 1 uM, replicate 1
[2] = 12 h, 1 µM, compound concentration 1 uM, replicate 2
[3] = 12 h, 10 µM, compound concentration 10 uM, replicate 1
[4] = 12 h, 10 µM, compound concentration 10 uM, replicate 2
[5] = 24 h, 1 µM, compound concentration 1 uM, replicate 1
[6] = 24 h, 1 µM, compound concentration 1 uM, replicate 2
[7] = 24 h, 10 µM, compound concentration 10 uM, replicate 1
[8] = 24 h, 10 µM, compound concentration 10 uM, replicate 2
[9] = 48 h, 10 µM, compound concentration 10 uM, replicate 1
[10] = 48 h, 10 µM, compound concentration 10 uM, replicate 2

## Cc1c(Nc2ccc(S(=O)(=O)N3CCN(C)CC3)cc2F)nc2ccc(-c3cnn(C4CC4)c3)cn2c1=O
[1]
  Population Apoptotic (%): 66%
  Population Fragmented Nuclei (%): 29%
  Population Healthy Nuclei (%): 57%
  Population Hoechst High Intensity Objects (%): 11%
  Population Membrane Permeable-Phenotype (%): 9%
  Population Mitochondria Different-Phenotype (%): 4%
  Population Mitotic Cells (%): 33%
  Population Normal (%): 88%
  Population Pyknosed Nuclei (%): 12%
  Population Tubulin-Different-Phenotype (%): 4%
  Total Cell Count: 222
[2]
  Population Apoptotic (%): 50%
  Population Fragmented Nuclei (%): 49%
  Population Healthy Nuclei (%): 40%
  Population Hoechst High Intensity Objects (%): 24%
  Population Membrane Permeable-Phenotype (%): 0%
  Population Mitochondria Different-Phenotype (%): 0%
  Population Mitotic Cells (%): 50%
  Population Normal (%): 75%
  Population Pyknosed Nuclei (%): 10%
  Population Tubulin-Different-Phenotype (%): 0%
  Total Cell Count: 73
[3]
  Population Apoptotic (%): 67% and 50%
  Population Fragmented Nuclei (%): 32% and 29%
  Population Healthy Nuclei (%): 39% and 54%
  Population Hoechst High Intensity Objects (%): 45% and 41%
  Population Membrane Permeable-Phenotype (%): 19% and 13%
  Population Mitochondria Different-Phenotype (%): 3% and 4%
  Population Mitotic Cells (%): 32% and 50%
  Population Normal (%): 54% and 58%
  Population Pyknosed Nuclei (%): 27% and 16%
  Population Tubulin-Different-Phenotype (%): 30% and 20%
  Total Cell Count: 373 and 542
[4]
  Population Apoptotic (%): 78% and 64%
  Population Fragmented Nuclei (%): 34% and 56%
  Population Healthy Nuclei (%): 42%
  Population Hoechst High Intensity Objects (%): 79% and 58%
  Population Membrane Permeable-Phenotype (%): 11% and 8%
  Population Mitotic Cells (%): 21% and 35%
  Population Normal (%): 20% and 41%
  Population Tubulin-Different-Phenotype (%): 6% and 8%
[5]
  Population Apoptotic (%): 85%
  Population Fragmented Nuclei (%): 26%
  Population Healthy Nuclei (%): 60%
  Population Hoechst High Intensity Objects (%): 12%
  Population Membrane Permeable-Phenotype (%): 5%
  Population Mitochondria Different-Phenotype (%): 2%
  Population Mitotic Cells (%): 14%
  Population Normal (%): 87%
  Population Pyknosed Nuclei (%): 13%
  Population Tubulin-Different-Phenotype (%): 4%
  Total Cell Count: 230
[6]
  Population Apoptotic (%): 80%
  Population Fragmented Nuclei (%): 58%
  Population Healthy Nuclei (%): 34%
  Population Hoechst High Intensity Objects (%): 20%
  Population Membrane Permeable-Phenotype (%): 8%
  Population Mitochondria Different-Phenotype (%): 12%
  Population Mitotic Cells (%): 20%
  Population Normal (%): 79%
  Population Pyknosed Nuclei (%): 6%
  Population Tubulin-Different-Phenotype (%): 8%
  Total Cell Count: 91
[7]
  Population Apoptotic (%): 46% and 54%
  Population Fragmented Nuclei (%): 40% and 29%
  Population Healthy Nuclei (%): 46% and 57%
  Population Hoechst High Intensity Objects (%): 42% and 34%
  Population Membrane Permeable-Phenotype (%): 21%
  Population Mitotic Cells (%): 53% and 45%
  Population Normal (%): 57% and 65%
  Population Pyknosed Nuclei (%): 13%
  Population Tubulin-Different-Phenotype (%): 37% and 21%
  Total Cell Count: 395 and 524
[8]
  Population Apoptotic (%): 60% and 68%
  Population Fragmented Nuclei (%): 58% and 33%
  Population Healthy Nuclei (%): 37% and 44%
  Population Hoechst High Intensity Objects (%): 58% and 77%
  Population Membrane Permeable-Phenotype (%): 13% and 9%
  Population Mitochondria Different-Phenotype (%): 23% and 0%
  Population Mitotic Cells (%): 40% and 31%
  Population Normal (%): 41% and 22%
[9]
  Population Apoptotic (%): 57%
  Population Fragmented Nuclei (%): 39%
  Population Healthy Nuclei (%): 47%
  Population Hoechst High Intensity Objects (%): 43%
  Population Membrane Permeable-Phenotype (%): 14%
  Population Mitochondria Different-Phenotype (%): 1%
  Population Mitotic Cells (%): 42%
  Population Normal (%): 56%
  Population Pyknosed Nuclei (%): 13%
  Population Tubulin-Different-Phenotype (%): 31%
  Total Cell Count: 344
[10]
  Population Apoptotic (%): 60%
  Population Healthy Nuclei (%): 57%
  Population Hoechst High Intensity Objects (%): 19%
  Population Membrane Permeable-Phenotype (%): 16%
  Population Mitotic Cells (%): 40%
  Population Normal (%): 80%
  Population Pyknosed Nuclei (%): 3%
  Population Tubulin-Different-Phenotype (%): 24%
  Total Cell Count: 159
